The list is not random: actives were taken first. Their share in the collection is about 3%.
Pemphigus Ab inh – human desmoglein-3 autoantibody binding inhibition | DSG3-coupled beads, scFv-anti-DSG3-GFP binding, flow cytometry; hits give low values | binding (percent of control), % at 10 µM | actives 0.48% (n = 310,000);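 active means binding more than 3 SD below its plate's average and above zero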;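 further: hits lower antibody fragment binding to DSG3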
Myeloid diff MLP – compounds promoting myeloid differentiation. ER-HoxA9 myeloid progenitors, lysozyme-GFP differentiation, flow cytometry. calls only at 10 µM. actives 1% (n = 360,000). AID 624256;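 active means normalized GFP-positive differentiation at or above the plate's own cutoff, the solvent-only control mean plus 3 SD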;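 further: cells exposed to compound for four days before flow analysis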
SENP1 inh – SENP1 (human) catalytic domain inhibition | Q9P0U3 | recombinant SENP1 catalytic domain, CyPet-SUMO1-YPet FRET cleavage | inhibition, % at 10 µM | actives 0.21% (n = 360,000) | AID 624204;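 active means inhibition at least 30% at 10 µM, raw YFP signal under a set limit, fluorescence ratio 0.5 to 1.5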;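 further: 0% = enzyme with DMSO and 100% = no enzyme wells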
Target sequence (Q9P0U3 419-644 limits assumed): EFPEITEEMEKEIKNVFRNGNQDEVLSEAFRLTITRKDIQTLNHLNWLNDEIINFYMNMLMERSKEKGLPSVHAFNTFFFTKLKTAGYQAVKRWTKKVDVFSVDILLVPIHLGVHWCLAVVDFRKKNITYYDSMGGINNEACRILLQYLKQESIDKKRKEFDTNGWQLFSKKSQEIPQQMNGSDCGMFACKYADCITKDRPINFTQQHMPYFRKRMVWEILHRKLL
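Controls: no-enzyme wells low, DMSO-plus-enzyme wells high control. Test system: human recombinant His6-tagged SENP1 catalytic domain enzyme. Reagent: SFCypet-SUMO1-SFYpet FRET protein substrate, 25 nM final. Doses: one dose per compound, 10 µM, 0.5% DMSO. Detection: FRET, CFP and YFP emission. Timing: 50 min reaction at room temperature.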
HNF4A DNA FP – change in binding of human HNF4 alpha to DNA; P41235; HNF4a-FITC DNA binding, fluorescence polarization, 1 h; activity change, % at 10 µM; actives 0.3% (n = 360,000); in the data active means activity change above about 30%, passing the limit was not always enough
Exocytosis inh – lytic granule exocytosis inhibition; TALL-104 LAMP-1 surface exposure, flow cytometry; cells stimulated with thapsigargin and PMA; inhibition, % at 10 µM; AID 651702; actives 0.66% (n = 360,000);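 active means inhibition above about 55%, limit read from the data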
Cardio protect – protects H9c2 cardiomyocytes from peroxide injury. H2O2 injury protection, ATPLite, 2 h. protection from H2O2 cell death, % at 20 µM. actives 0.63% (n = 360,000);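 active means compounds giving at least 50% protection of heart cells from peroxide-induced death in the single-dose screen, raw or plate-pattern-corrected value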;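 further: 0% = DMSO wells with peroxide and 100% = DMSO wells without peroxide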
Granule exo CP1 – blocks lytic granule exocytosis. shares compounds with Exocytosis inh. inhibition, % at 10 µM. actives 11% (n = 1,500). TALL-104 cells, LAMP-1 externalization, flow cytometry; stimulated with PMA plus thapsigargin. AID 651954; in the data active means inhibition above about 60%;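 further: 0% = stimulated vehicle wells and 100% = unstimulated wells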
An asterisk follows results filed as active; i = inactive; ? = inconclusive; . = no result given.

SMILES	Pemphigus Ab inh	Myeloid diff MLP	SENP1 inh	HNF4A DNA FP	Exocytosis inh	Cardio protect	Granule exo CP1
O=C(c1ccc(S(=O)(=O)N2CCCC2)cc1)N1CCCCCC1	82	i	2	2	-1	-3	.
COc1ccc(OC)c(S(=O)(=O)Nc2ccc(O)c3ccccc23)c1	97	i	2	-3	85*	-39	-12
CCOC(=O)C1(CCOc2ccccc2)CCN(Cc2ccc(OC)cc2)CC1	136	i	2	-1	80*	-16	-3
O=[N+]([O-])c1ccc(NCCc2ccccc2)c(Br)c1	111	i	-2	-1	52	1	.
Cc1nn(-c2ccc(Cl)cc2)c(=O)c2ccccc12	101	i	3	-1	0	-1	.
COc1cccc(N2CCN(c3ccc4nnc(CCC(=O)N5CCC(C)CC5)n4n3)CC2)c1	.	i	0	-1	9	20	.
O=C(COc1ccccc1)Nc1cc(C(F)(F)F)ccc1N1CCCC1	110	i	0	-4	74*	-11	-13
O=C(CCS(=O)(=O)c1ccccc1)N(CCCN1CCOCC1)c1nc2ccccc2s1	102	?	-1	0	58*	-16	-9
CCc1noc(C)c1C(=O)Nc1sc(C(=O)N(C)C)c(C)c1C#N	104	i	-4	6	28	4	.
O=C(NC1CCCC1)c1ccc2c(c1)N(Cc1ccccc1)CCS2	103	i	3	-1	70*	0	-5
Fc1ccc(CN2CCN(c3ncnc4scc(-c5ccc(F)cc5)c34)CC2)cc1	98	i	2	0	5	-18	.
C#CCNc1c2c(nc3nnnn13)CCCC2	97	i	0	-1	7	4	.
O=C(NCCN1CCOCC1)c1ccc2c(c1)N(Cc1c(F)cccc1Cl)C(=O)c1ccccc1S2	104	i	0	-1	0	22	.
CC(C)(C)CN1CCC(Oc2cccc(C(=O)NCCCOc3cccnc3)c2)CC1	115	?	-23	-1	0	-1	.
CCOC(=O)C1(CCOc2ccccc2)CCN(Cc2cccc(F)c2)CC1	108	i	0	3	64*	-7	-12
CC(=O)Nc1ccc(Nc2nc(-c3c(C)nc4ccccn34)cs2)cc1	105	?	-7	3	75*	-2	-4
CCOc1ccccc1N(CC(=O)Nc1ccccc1F)S(=O)(=O)c1ccccc1	123	i	-3	-1	57*	-3	-15
Cc1ccc(CNC(=O)c2ccc(N(C)S(=O)(=O)c3ccccc3)cc2)cc1	.	?	0	3	67*	0	-4
Cc1ccccc1CC1CCN(CCCNC(=O)Nc2ccccc2)CC1	100	i	2	-2	63*	5	-13
O=C1CCCc2cc3c(ccc4ccccc43)cc21	120	i	-14	2	-3	-17	.
CCN(CC(=O)NCc1ccc(Cl)cc1)C(=O)CCOc1ccccc1C	115	i	0	3	80*	5	-13
COc1ccccc1N(CC(=O)NCCSCc1ccccc1)S(=O)(=O)c1ccc(C)cc1	.	i	1	-3	90*	-4	5
CCOc1ccc(S(=O)(=O)N2CCC(C(=O)N3CCc4ccccc4C3)CC2)cc1	107	i	2	-3	0	-1	.

Source: PubChem (several laboratories)
